As usually defined, the AUC(0-t) is the area under the concentration-time curve up to a stated or last time point. A low value points to less exposure. As usually defined, the Tmax is the time from dosing to the highest level. As usually defined, the AUC(0-inf) is total exposure, with the tail of the curve extrapolated. For orientation: clearance means the rate of elimination divided by the concentration. Low readings indicate inefficient removal, high ones efficient removal. In general, Cmax refers to the highest concentration seen after dosing.

Assay type in all cases: ADME, organism-based
Series [1] in a line: AUC (0 to t) in C57BL/6 mouse at 5 mg/kg administered intraarterially by LC-MS/MS analysis. Also noted: dose 5 mg/kg, route intra-arterial. The note with it: plasma. An outline of the steps:
(§1)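 Carotid-cannulated male C57BL/6 mice, food withheld for the first 10 h, dosed at 5 mg/kg intraarterially in saline; n = 4. Serial plasma samples taken 2.5–600 min are analysed by LC-MS/MS in negative ESI mode after methanol precipitation with acetaminophen as IS. Noncompartmental analysis uses linear trapezoidal AUC, with Cl = Dose/AUC0-inf, Vss = Cl×MRT, and t1/2 = 0.693/k.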

Series [2] in a line: Tmax in C57BL/6 mouse at 5 mg/kg administered intraarterially by LC-MS/MS analysis. The arrangement: dose 5 mg/kg, route intra-arterial. The note with it: in vivo. In short, it runs like this: as §1
The nature of series [3]: Terminal half life in C57BL/6 mouse at 5 mg/kg administered intraarterially by LC-MS/MS analysis. Also noted: dose 5 mg/kg, route intra-arterial. The note with it: in vivo, read-out: beta t1/2. In short, it runs like this:
as §1

A short description of series [4]: AUC (0 to infinity) in C57BL/6 mouse at 5 mg/kg administered intraarterially by LC-MS/MS analysis. Also noted: time infinity, dose 5 mg/kg, route intra-arterial. The note with it: plasma. In short, it runs like this: as §1
Series [5] is described as follows: Clearance in C57BL/6 mouse at 5 mg/kg administered intraarterially by LC-MS/MS analysis. The arrangement: dose 5 mg/kg, route intra-arterial. To be noted: in vivo. An outline of the steps:
as §1

Series [6] is described as follows: Cmax in C57BL/6 mouse at 5 mg/kg administered intraarterially by LC-MS/MS analysis. Also noted: dose 5 mg/kg, route intra-arterial. To be noted: in vivo. In short, it runs like this: as §1
Series [7] in a line: Volume of distribution at steady state in C57BL/6 mouse at 5 mg/kg administered intraarterially by LC-MS/MS analysis. The arrangement: dose 5 mg/kg, route intra-arterial. The note with it: in vivo, read-out: Vdss. An outline of the steps:
as §1

A short description of series [8]: Cmax in C57BL/6 mouse at 15 mg/kg administered intraarterially by LC-MS/MS analysis. The arrangement: dose 15 mg/kg, route intra-arterial. The note with it: in vivo. In short, it runs like this: (§2)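 Male C57BL/6 mice (20–25 g), fasted for the first 10 h of sampling. Single 15 mg/kg bolus in 20% 2-hydroxypropyl-β-cyclodextrin in saline via carotid artery cannula. Serial 20 µl blood draws from 2.5 to 600 min, plus 24 h; n = 5. Plasma is methanol-precipitated (acetaminophen IS) and run on negative-ESI LC-MS/MS. Noncompartmental analysis: linear trapezoidal AUC, Cl = Dose/AUC0-inf, Vss = Cl×MRT, t1/2 = 0.693/k.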

A short description of series [9]: Volume of distribution at steady state in C57BL/6 mouse at 15 mg/kg administered intraarterially by LC-MS/MS analysis. Also noted: dose 15 mg/kg, route intra-arterial. To be noted: in vivo, read-out: Vdss. An outline of the steps:
as §2

Series [10] in a line: Clearance in C57BL/6 mouse at 15 mg/kg administered intraarterially by LC-MS/MS analysis. Also noted: dose 15 mg/kg, route intra-arterial. To be noted: in vivo. In short, it runs like this: as §2
A short description of series [11]: Tmax in C57BL/6 mouse at 15 mg/kg administered intraarterially by LC-MS/MS analysis. Also noted: dose 15 mg/kg, route intra-arterial. To be noted: in vivo. An outline of the steps: as §2
The nature of series [12]: AUC (0 to t) in C57BL/6 mouse at 15 mg/kg administered intraarterially by LC-MS/MS analysis. The arrangement: dose 15 mg/kg, route intra-arterial. The note with it: plasma. In short, it runs like this:
as §2

A short description of series [13]: Terminal half life in C57BL/6 mouse at 15 mg/kg administered intraarterially by LC-MS/MS analysis. Also noted: dose 15 mg/kg, route intra-arterial. To be noted: in vivo, read-out: beta t1/2. An outline of the steps:
as §2

Series [14] in a line: AUC (0 to infinity) in C57BL/6 mouse at 15 mg/kg administered intraarterially by LC-MS/MS analysis. Also noted: time infinity, dose 15 mg/kg, route intra-arterial. To be noted: plasma. An outline of the steps: as §2
Series [15] can be described thus: Tmax in C57BL/6 mouse at 3.5 mg/kg administered intraarterially by LC-MS/MS analysis. Also noted: dose 3.5 mg/kg, route intra-arterial. To be noted: in vivo. An outline of the steps:
(§3)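 Single 3.5 mg/kg intraarterial bolus in saline via carotid cannula to fasted male C57BL/6 mice; n = 4. Blood (20 µl) is drawn serially over 2.5–600 min and at 24 h. Plasma with ascorbic acid is precipitated with methanol containing acetaminophen IS, then quantified by negative-mode LC-MS/MS. Noncompartmental parameters: trapezoidal AUC, Cl = Dose/AUC0-inf, Vss = Cl×MRT0-inf, t1/2 = 0.693/terminal slope.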

The nature of series [16]: Volume of distribution at steady state in C57BL/6 mouse at 3.5 mg/kg administered intraarterially by LC-MS/MS analysis. Also noted: dose 3.5 mg/kg, route intra-arterial. To be noted: in vivo, read-out: Vdss. An outline of the steps:
as §3

Series [17] can be described thus: AUC (0 to t) in C57BL/6 mouse at 3.5 mg/kg administered intraarterially by LC-MS/MS analysis. The arrangement: dose 3.5 mg/kg, route intra-arterial. The note with it: plasma. In short, it runs like this:
as §3

A short description of series [18]: Cmax in C57BL/6 mouse at 3.5 mg/kg administered intraarterially by LC-MS/MS analysis. The note with it: in vivo. The arrangement: dose 3.5 mg/kg, route intra-arterial. An outline of the steps: as §3
Series [19] in a line: Terminal half life in C57BL/6 mouse at 3.5 mg/kg administered intraarterially by LC-MS/MS analysis. Also noted: dose 3.5 mg/kg, route intra-arterial. To be noted: in vivo, read-out: beta t1/2. An outline of the steps: as §3
Series [20] can be described thus: Clearance in C57BL/6 mouse at 3.5 mg/kg administered intraarterially by LC-MS/MS analysis. Also noted: dose 3.5 mg/kg, route intra-arterial. To be noted: in vivo. In short, it runs like this:
as §3

A short description of series [21]: AUC (0 to infinity) in C57BL/6 mouse at 3.5 mg/kg administered intraarterially by LC-MS/MS analysis. The arrangement: time infinity, dose 3.5 mg/kg, route intra-arterial. To be noted: plasma. In short, it runs like this: as §3

In series [1], `O=S(=O)(O)Oc1cc(O)cc(/C=C/c2ccc(O)cc2)c1` showed an exposure AUC(0-t) of 4.05 µM·h. Further, in [2], the Tmax was 2.5 min. In addition, the half-life in [3] turned out to be 2.13 h. Besides, the area under the curve AUC(0-inf) in series [4] was 4.26 µM·h. Moreover, the clearance in series [5] stood at 76.3 mL/min/kg. The same molecule showed a peak concentration (Cmax) in series [6] of 14.8 µM. For the same molecule, the Vd in series [7] was 6.37 L/kg.

Regarding `Oc1ccc(/C=C/c2cc(O)cc(O)c2)cc1` [RESVERATROL], in [8], the Cmax came to 15.3 µM. Moreover, the Vd in series [9] stood at 37.6 L/kg. Moreover, in [10], the clearance stood at 119 mL/min/kg. Moreover, the Tmax in series [11] was 2.5 min. The same molecule gave an AUC(0-t) in [12] of 8.5 µM·h. The half-life in series [13] amounted to 3.18 h. In [14], this molecule had an AUC(0-inf) of 9.85 µM·h.

For `O=C(O)[C@H]1O[C@@H](Oc2cc(O)cc(/C=C/c3ccc(O)cc3)c2)[C@H](O)[C@@H](O)[C@@H]1O`, the Tmax in [15] was 2.5 min. In addition, in [16], the Vd stood at 4.55 L/kg. The same molecule showed an AUC(0-t) in [17] of 10.8 µM·h. Also, in [18], the Cmax was 27.8 µM. In addition, the half-life in [19] was 4.54 h. In series [20], this molecule came in with a clearance of 13.8 mL/min/kg. The molecule also gave an AUC(0-inf) in series [21] of 11.8 µM·h.

Values taken from ChEMBL document CHEMBL3526107, “In vivo-formed versus preformed metabolite kinetics of trans-resveratrol-3-sulfate and trans-resveratrol-3-glucuronide” (Drug Metab Dispos, 2012).
